# Bioassay records (PubChem BioAssay)
# proCasp7 act – counter-screen for procaspase-3 activators: activators of human procaspase-7; P55210; recombinant procaspase-7, Ac-DEVD-pNA absorbance 405 nm; D23A/D198A/D206A triple mutant, cannot self-cleave; scale: DMSO 0, 5 µM enzyme 100; activation, % at 8.5 µM; actives 0.093% (n = 330,000);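 active = percent activation above the screen-wide mean plus 3 SD, cut at about 25% in these data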
# Target sequence (P55210 whole entry D23A/D198A/D206A): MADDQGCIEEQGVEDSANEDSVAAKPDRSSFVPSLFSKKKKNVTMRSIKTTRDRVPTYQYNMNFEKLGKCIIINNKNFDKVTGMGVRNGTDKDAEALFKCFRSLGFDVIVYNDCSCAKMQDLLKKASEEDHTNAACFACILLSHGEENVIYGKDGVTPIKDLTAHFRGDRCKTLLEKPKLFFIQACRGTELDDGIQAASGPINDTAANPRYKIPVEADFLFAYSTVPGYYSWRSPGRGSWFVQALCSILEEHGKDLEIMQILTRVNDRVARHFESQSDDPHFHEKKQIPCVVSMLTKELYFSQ
#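 signal = Epi-absorbance of released pNA at 405 nm, two timepoints | assay system = Uncleavable procaspase-7 mutant enzyme | reagent = Ac-DEVD-pNA substrate, 400 µM as added | times = 1 h enzyme–compound preincubation and 2 h substrate reaction, both 25 °C | benchmarks = low DMSO alone, high DMSO plus 5 µM PC-7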
# proCasp3 act – activates human procaspase-3 | P42574 | activation, % at 8.5 µM | recombinant procaspase-3 D3A, Ac-DEVD-pNA absorbance 405 nm | actives 0.11% (n = 330,000);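 active = activation above the mean of all tested compounds plus 3 SD, cut at about 21% in these data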;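 also: 0% = DMSO alone and 100% = DMSO wells spiked with extra 5 µM PC-3 D3A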
# Target sequence (P42574 whole entry D9A/D28A/D175A): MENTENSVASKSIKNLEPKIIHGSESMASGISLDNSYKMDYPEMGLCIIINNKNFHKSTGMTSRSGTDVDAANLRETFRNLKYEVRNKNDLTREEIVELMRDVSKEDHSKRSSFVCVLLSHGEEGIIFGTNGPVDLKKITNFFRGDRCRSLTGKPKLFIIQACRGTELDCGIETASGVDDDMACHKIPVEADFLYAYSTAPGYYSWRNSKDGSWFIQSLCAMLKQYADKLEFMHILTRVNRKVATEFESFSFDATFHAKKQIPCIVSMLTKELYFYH
#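 assay system = Procaspase-3 D3A mutant | signal = absorbance at 405 nm, 0 and 120 min | times = 1 h preincubation plus 2 h reaction at 25 °C | repeats = single replicate | read-out = % activation between DMSO and enzyme-spiked controls | medium = Zinc-free HEPES saline buffer with Triton X-100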
# PREPL inh – inhibits the human prolyl oligopeptidase-like enzyme; Q4J6C6; recombinant PREPL, fluorescence polarization activity-based probe; inhibition, % at 5.96 µM; actives 0.68% (n = 320,000); AID 2751; in the data active = inhibition above about 43%;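 also: 0% = enzyme with DMSO and 100% = wells lacking enzyme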
# LYPLA1 counter – LYPLA1 (human) inhibition in PME1 counter-screen; O75608; recombinant LYPLA1, FP-Rh probe fluorescence polarization; inhibition, % at 5.9 µM; actives 0.16% (n = 320,000);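 active = inhibition above the mean of all tested compounds plus 3 SD, set per campaign, cut at about 14% in these data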;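 also: inhibitors block serine hydrolase probe labeling of LYPLA1 so polarization falls; 0% = enzyme with DMSO and 100% = wells lacking LYPLA1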
# LYPLA2 inh – blocks human lysophospholipase 2, a PME1 counter-screen. O95372. recombinant LYPLA2, FP-Rh probe fluorescence polarization. inhibition, % at 5.9 µM. actives 0.38% (n = 320,000). AID 2177;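 active = inhibition above the screen-wide mean plus 3 SD, limit set per campaign, cut at about 26% in these data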;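 also: 0% = LYPLA2 with DMSO and 100% = wells lacking LYPLA2 enzyme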
# proCasp7 act trip – activates human procaspase-7, counter-screen for procaspase-3 activators. shares compounds with proCasp3 act. recombinant procaspase-7, Ac-DEVD-pNA absorbance; asp23/198/206-to-Ala mutant, cannot self-cleave. activation, % at 8.5 µM. 210 tested, under 10 active;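 active = mean activation above a set limit taken from an earlier procaspase-7 screen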;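 also: 0% = DMSO wells and 100% = DMSO plus 5 µM procaspase-7 enzyme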
# procasp3 conf – procaspase-3 (human) activation, confirmed | shares compounds with proCasp3 act | recombinant PC-3 D3A, Ac-DEVD-pNA absorbance 405 nm; 100% is higher-enzyme control | activation, % at 8.5 µM | AID 488954 | actives 10% (n = 210);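 active = mean activation above a set limit carried over from the earlier primary screen, cut at about 22% in these data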
# Starred values were filed as active, the others as inactive; / = not tested or not shown. In the library only some 1.1% were active in any assay of this set; here they are far more common.
SMILES,proCasp7 act,proCasp3 act,PREPL inh,LYPLA1 counter,LYPLA2 inh,proCasp7 act trip,procasp3 conf
OCCOc1cccc(CN2CCC(CO)(CCOc3ccccc3)CC2)c1,5.6,25.3*,-3.5,-0.1,-2.3,2.0,4.6
CCc1nnc(NS(=O)(=O)c2ccc(NC(=O)c3ccc(Cl)cc3)cc2)s1,2.1,0.7,9.0,-1.8,9.4,/,/
O=c1[nH]c(N/N=C\c2ccc(F)cc2)nc2ccccc12,22.3,30.4*,13.6,-3.3,0.8,1.0,-0.6
CCCc1[nH]nc2c1C(c1cccc(OC(=O)c3ccco3)c1)C(C#N)=C(N)O2 (stereo not drawn),9.2,21.3*,23.8,-0.2,4.3,0.1,3.7
O=C(O)c1cc(NC(=O)c2ccc3c(c2)C(=O)N(Cc2cccnc2)C3=O)cc(C(=O)O)c1,-4.0,1.5,0.2,-1.5,-4.9,/,/
Cc1cccc(N2CCN(C(=O)c3c(C)nn(Cc4ccccc4Cl)c3C)CC2)c1C,6.6,54.8*,37.6,0.9,9.0,0.0,3.2
COc1cccc(OCCN2CCN(c3ncnc4c3cnn4-c3ccccc3)CC2)c1,3.4,26.8*,-40.1,3.1,16.9,2.6,2.5
[O-][n+]1onc2c1C(N1CCOCC1)CCC2N1CCOCC1 (stereo not drawn),11.1,67.6*,16.0,0.6,-3.4,4.5,4.8
CCOC(=O)C1(CCCc2ccccc2)CCN(C(=O)c2cc(C)nn2CC)CC1,-11.3,23.1*,22.2,5.6,9.1,2.6,5.1
COc1ccc(OC)c2c1C(=O)C(Cl)=C(Cl)C2=O,-29.1,-32.8,1.6,2.6,6.5,/,/
Cc1ccc(N2CCN(CC(O)COc3ccccc3)CC2)cc1 (stereo not drawn),6.2,27.6*,0.0,0.2,0.1,3.3,2.3
COc1ccc(CCNC(=O)c2cc3c(=O)n4ccccc4nc3n(CCN3CCOCC3)c2=N)cc1,-4.5,-8.3,38.9,0.8,-2.7,/,/
Cc1c(NC(=S)NC(=O)c2cccc3ccccc23)cccc1C(=O)O,11.2,-0.6,-4.0,-1.8,1.4,/,/
Cc1cc2c3nonc3ccc2n1-c1ccccc1,20.0,25.1*,-58.8,1.9,-6.6,-21.6,-13.2
CCCNC(=O)c1ccc2c(=O)c(O)c(-c3ccc(C)cc3)[nH]c2c1,20.0,99.8*,9.4,-10.8,-5.8,21.2,28.5*
COc1ccccc1CNC(=O)CS(=O)Cc1nc(-c2ccccc2C)oc1C (stereo not drawn),-3.5,73.3*,-14.0,-0.6,2.1,-5.8,1.4
c1ccc(-c2nn3c(C4CCCCC4)nnc3s2)nc1,-5.8,-3.7,8.8,3.2,6.8,/,/
CCOc1ccc(C(=O)C[n+]2ccc(C(=O)NCc3ccccc3)cc2)cc1,6.6,32.7*,24.5,-0.5,8.5,5.2,6.6
Cc1c(CC(=O)NCC(=O)N[C@H](Cc2ccccc2)C(=O)O)c(=O)oc2cc(O)ccc12,19.4,25.2*,6.1,2.1,0.8,-20.6,-12.9
COC(=O)C1=CN(CC2CCCO2)C=C(C(=O)OC)C1c1ccccc1C(F)(F)F (stereo not drawn),14.5,23.2*,6.7,6.1,8.0,-20.3,-11.2
Cc1c(CCC(=O)NC2CC2)c(=O)oc2cc(O)ccc12,16.6,22.9*,12.2,4.7,6.0,-20.7,-12.6
N=c1oc2ccccc2cc1-c1nc(-c2ccccc2)cs1,20.6,43.3*,2.7,-8.5,-20.2,-21.1,-14.8
CCOC(=O)C1CN(S(=O)(=O)c2cc(OC)ccc2OC)C1,1.9,5.1,1.3,1.2,-7.8,/,/
CC[C@@H](C)[C@@H]1CN([C@@H](C)CN2CCC[C@H]2CN2C(N)=NC[C@H]2CC(C)C)C(=N)N1CCCC1CCCC1,11.8,-0.3,41.1,/,/,/,/
COc1ccc(OC)c(NC(=O)CSc2nncc(=O)n2N)c1,-11.4,-3.5,-4.9,-3.5,-3.0,/,/
SMILES,proCasp7 act,proCasp3 act,PREPL inh,LYPLA1 counter,LYPLA2 inh,proCasp7 act trip,procasp3 conf
Cc1c(C)c2ccc(OCC(=O)N[C@@H](Cc3ccccc3)C(=O)O)cc2oc1=O,9.7,6.5,3.9,-2.9,6.3,/,/
CC(C)OC(=O)CSc1ncnc2c1cnn2Cc1ccccc1,1.4,129.1*,2.6,-2.2,3.1,2.2,1.1
Nc1nc(CSC(=S)N2CCN(c3ccccc3)CC2)nc(Nc2ccccc2)n1,-2.3,5.3,-50.0,-5.6,-4.5,/,/
OC[C@@H]1[C@@H](c2ccc(Cl)cc2)C(c2ccccc2)=NN1c1ccccc1,20.2,21.8*,/,/,/,-21.3,-12.0
Nc1nc2ccc(NC(=O)c3ccco3)cc2s1,1.6,4.0,9.5,-2.8,2.5,/,/
CN(C(=O)c1cccc(C#CC(C)(C)O)c1)C1CCCN(Cc2ccccc2F)C1 (stereo not drawn),-4.2,3.4,4.6,-0.1,-0.6,/,/
Cc1ccccc1OCCC(=O)NNC(=O)COc1cccc(F)c1,3.5,-2.7,-7.5,/,/,/,/
O=C(N/N=C1/CC2CCC1C2)c1cc2ccccc2cc1O (stereo not drawn),-4.7,-2.8,9.8,-19.7,-7.2,/,/
CCN(C(=O)COC(=O)C1CCN(S(=O)(=O)c2c(Cl)cccc2Cl)CC1)C1CCCCC1,0.7,7.8,-2.2,-0.2,-0.1,/,/
COc1ccc(C2=C/C(=C\c3cccc(OC(C)=O)c3)C(=O)O2)cc1,-12.8,35.0*,3.0,2.0,8.5,-34.2,-12.8
Cc1nc(C)c(C(=O)OCC(=O)NCc2ccccc2Cl)s1,5.8,0.6,14.6,/,/,/,/
CCCNC(=O)c1ccc2c(=O)c(O)c(-c3ccc(OC)cc3)[nH]c2c1,-2.0,118.8*,16.4,-10.5,-8.2,-1.8,0.5
CNc1ccccc1C(=O)OCC(C)=O,22.5,21.7*,-4.3,0.6,2.1,17.4,24.2*
CN1CCN(C(=O)C2=C[C@H](c3ccc(Br)cc3)C[C@H](OCCCCO)O2)CC1,-9.6,0.0,28.2,0.3,3.3,/,/
CCCCCCCCCC[N+](C)(C)CC/C=C1/c2ccccc2Sc2ccc(Cl)cc21,-1.4,-8.9,39.9,-1.6,12.8,/,/
CCOC(=O)c1sc2nc(CC(=O)OC)nc(NCc3ccc(Cl)cc3)c2c1C,4.1,-3.8,3.2,-4.4,-9.1,/,/
CC1(C)CC(=O)C2=C(C1)c1c(ccc3ccccc13)NC2c1ccc(Br)o1 (stereo not drawn),16.0,29.4*,10.9,-7.3,-9.3,31.0*,3.6
CC1CCN(C(=O)c2[nH]cnc2C(=O)Nc2cccc(Cl)c2)CC1,8.3,2.8,24.5,-3.2,-4.7,/,/
O=C(N/N=C/c1ccc(-c2ccccc2Cl)o1)c1ccccc1,-23.6,24.8*,13.2,-12.2,-0.5,-6.5,-4.9
